Measurements taken from ChEMBL document CHEMBL1134500, “Investigations of new lead structures for the design of selective estrogen receptor modulators” (J Med Chem, 2001).

What was measured:
[1] = target: Estrogen receptor (Bos taurus) (UniProt Q9XSB5+P49884); assay: Displacement of 17-beta-[3H]-estradiol from estrogen receptor relative to 17-beta-estradiol; assay type: protein assay
How it was run: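 Competitive binding with calf uterine cytosol as receptor source and 17β-[3H]estradiol (0.723 pmol per tube) as tracer. Compounds were dissolved in ethanol, diluted in TRIS buffer to six to eight concentrations and incubated overnight at 4 °C. Free ligand was removed with dextran-charcoal (90 min, 4 °C), then supernatant was scintillation counted. Nonspecific binding was set with 2 nmol estradiol. RBA = ratio of 50%-inhibiting concentrations (estradiol/sample) × 100%.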

[2] = target: T1, Estrogen receptor (Homo sapiens) (UniProt P03372); assay: Transcriptional activation in MCF-7-2a cells expressing estrogen receptor alpha at 10e-6 M; assay type: functional, cell-based
T1 sequence (whole entry): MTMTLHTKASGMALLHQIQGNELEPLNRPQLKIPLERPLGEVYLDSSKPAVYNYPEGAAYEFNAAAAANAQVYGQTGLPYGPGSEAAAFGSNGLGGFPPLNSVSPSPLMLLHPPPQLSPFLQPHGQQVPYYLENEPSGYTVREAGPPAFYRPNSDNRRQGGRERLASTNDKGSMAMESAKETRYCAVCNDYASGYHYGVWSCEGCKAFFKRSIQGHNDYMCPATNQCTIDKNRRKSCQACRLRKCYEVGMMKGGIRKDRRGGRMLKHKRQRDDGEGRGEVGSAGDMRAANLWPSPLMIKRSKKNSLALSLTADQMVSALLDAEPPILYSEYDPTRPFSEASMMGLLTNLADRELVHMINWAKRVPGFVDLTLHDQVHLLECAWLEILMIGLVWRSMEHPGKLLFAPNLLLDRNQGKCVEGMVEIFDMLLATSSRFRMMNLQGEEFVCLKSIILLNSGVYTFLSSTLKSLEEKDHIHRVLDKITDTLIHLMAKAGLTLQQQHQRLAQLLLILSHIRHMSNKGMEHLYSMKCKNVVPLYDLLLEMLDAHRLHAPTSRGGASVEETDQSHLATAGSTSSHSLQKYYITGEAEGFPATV
How it was run: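 MCF-7-2a cells were precultured one week in DMEM with L-glutamine, antibiotics and dextran/charcoal-treated BCS (50 mL/L), then seeded in six-well plates. After 24 h compounds were added (10^-5 to 10^-10 M final) and cells incubated 50 h, then lysed 20 min at room temperature. Luciferase luminescence (RLU) was read for 10 s and normalized to Bradford protein.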

| Structure (SMILES) | RBA [1] [%] | Activation [2] [%] |
| --- | --- | --- |
| COc1ccc([C@@H](N)[C@@H](N)c2c(Cl)cc(OC)cc2Cl)c(Cl)c1 | 0 | 0 |
| COc1ccc([C@H]2NCCN[C@H]2c2c(Cl)cc(OC)cc2Cl)c(Cl)c1 | 0 | 3 |
| N[C@H](c1ccc(O)cc1Cl)[C@@H](N)c1c(Cl)cc(O)cc1Cl | 1.5 | 98 |

The remaining lines, values ahead:

| RBA [1] [%] | Activation [2] [%] | Structure (SMILES) |
| --- | --- | --- |
| 0 | 6 | COc1ccc(-c2[nH]cnc2-c2c(Cl)cc(OC)cc2Cl)c(Cl)c1 |
| 0.1 | 27 | Oc1ccc(-c2[nH]cnc2-c2c(Cl)cc(O)cc2Cl)c(Cl)c1 |
| < 0.02 | 20 | Oc1ccc([C@H]2NCCN[C@H]2c2c(Cl)cc(O)cc2Cl)c(Cl)c1 |
| 0 | 6 | COc1ccc([C@H]2N=CN[C@H]2c2c(Cl)cc(OC)cc2Cl)c(Cl)c1 |
